In ChEMBL document CHEMBL1147230, “Novel oxylipin metabolites from the brown alga Eisenia bicyclis” (2003):

Experiments:
Type in all cases: functional
Bacillus subtilis [1] = experiment: Antibacterial activity against Bacillus subtilis after 12 hrs relative to vancomycin
Outline: (§1)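 Paper disk diffusion: 0.1 mg sample loaded per disk, incubated on bouillon culture medium at 37 °C. Inhibition zone diameter measured after 12 h. Activity expressed relative to a vancomycin standard disk (0.1 mg).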

Staphylococcus aureus [2] = experiment: Antibacterial activity against Staphylococcus aureus after 12 hrs relative to vancomycin; outline: as §1
Staphylococcus aureus [3] = experiment: Antibacterial activity against Staphylococcus aureus after 12 hrs
Outline: (§2)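 Paper disk diffusion: 0.1 mg sample loaded per disk, incubated in bouillon culture medium at 37 °C for 12 h, then inhibition zone diameter measured. Activity expressed relative to vancomycin standard (0.1 mg per disk).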

Bacillus subtilis [4] = experiment: Antibacterial activity against Bacillus subtilis after 12 hrs; outline: as §2

Row | SMILES | Activity (Bacillus subtilis [1]) | Activity (Staphylococcus aureus [2]) | inhibition zone (IZ) (Staphylococcus aureus [3]) | inhibition zone (IZ) (Bacillus subtilis [4])
1 | CC[C@@H]1OC(=O)CCCC/C=C\C/C=C\[C@H]2[C@H]1C[C@@H]1O[C@H]21 [ECKLONIALACTONE A] | 0.3 | 0.41 | – | –
2 | CC[C@@H]1OC(=O)CCC/C=C\C/C=C\C/C=C\[C@@H]2[C@@H](O)[C@H](Cl)C[C@H]21 [EISENIACHLORIDE C] | 0.29 | 0.34 | – | –
3 | CC[C@@H]1OC(=O)CCCCCCC/C=C\[C@@H]2[C@@H](O)[C@H](Cl)C[C@H]21 [EISENIACHLORIDE B] | 0.31 | 0.53 | – | –
4 | CN[C@H](CC(C)C)C(=O)N[C@H]1C(=O)N[C@@H](CC(N)=O)C(=O)N[C@H]2C(=O)N[C@H]3C(=O)N[C@H](C(=O)N[C@H](C(=O)O)c4cc(O)cc(O)c4-c4cc3ccc4O)[C@H](O)c3ccc(c(Cl)c3)Oc3cc2cc(c3O[C@@H]2O[C@H](CO)[C@@H](O)[C@H](O)[C@H]2O[C@H]2C[C@](C)(N)[C@H](O)[C@H](C)O2)Oc2ccc(cc2Cl)[C@H]1O [VANCOMYCIN] | 1 | 1 | 34.6 mm | 26.8 mm
5 | CC[C@@H]1OC(=O)CCCCCCC/C=C\[C@@H]2[C@@H](O)[C@H](I)C[C@H]21 [EISENIAIODIDE B] | 0.28 | 0.47 | – | –
6 | CC[C@H]1O[C@@H]2[C@@H](/C=C\C/C=C\CCCCC(=O)O)[C@H]1C[C@H]2Cl | 0.43 | 0.4 | – | –
7 | CC[C@@H]1OC(=O)CCCC/C=C\C/C=C\[C@@H]2[C@@H](O)[C@H](Cl)C[C@H]21 [EISENIACHLORIDE A] | 0.36 | 0.38 | – | –
8 | CC[C@H](Cl)[C@@H]1C[C@@H]2O[C@@H]2[C@H]1/C=C\C/C=C\CCCCC(=O)O [EGREGIACHLORIDE A] | 0.35 | 0.47 | – | –
